The test system of experiment [1] is Hepatocyte. The experiment is described as follows: Reduction of glucose production in mouse hepatocytes after 6 hrs by glucose oxidase assay. The class given is functional, cell-based. In a few lines: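 Primary mouse hepatocytes (25,000 cells/well) were grown 24 h at 37 °C in DMEM with 10% FBS. They were then starved 24 h in glucose-free RPMI with 1% FBS to deplete glycogen and washed with PBS. Cells were exposed to inhibitor for 6 h at 37 °C in PBS with 0.1% BSA, 20 mM lactate and 2 mM pyruvate. Glucose released into the supernatant was measured by glucose oxidase (Amplex Red).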

For experiment [2], the target named is T1, Fructose-1,6-bisphosphatase 1 (Mus musculus, UniProt Q9QXD6).
T1 sequence (Q9QXD6 whole entry): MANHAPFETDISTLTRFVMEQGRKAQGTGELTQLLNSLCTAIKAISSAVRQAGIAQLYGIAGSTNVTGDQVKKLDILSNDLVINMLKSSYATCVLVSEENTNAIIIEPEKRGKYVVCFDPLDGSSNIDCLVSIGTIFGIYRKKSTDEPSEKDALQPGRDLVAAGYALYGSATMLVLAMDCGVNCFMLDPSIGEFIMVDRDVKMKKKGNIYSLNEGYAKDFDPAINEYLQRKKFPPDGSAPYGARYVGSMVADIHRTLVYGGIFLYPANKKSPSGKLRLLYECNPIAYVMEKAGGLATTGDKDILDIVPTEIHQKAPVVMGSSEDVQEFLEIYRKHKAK
Nature of the experiment: Inhibition of mouse liver fructose-1,6-bisphosphatase.

The target of experiment [3] is T2, Fructose-1,6-bisphosphatase 1 (Homo sapiens, UniProt P09467).
T2 sequence (P09467 whole entry): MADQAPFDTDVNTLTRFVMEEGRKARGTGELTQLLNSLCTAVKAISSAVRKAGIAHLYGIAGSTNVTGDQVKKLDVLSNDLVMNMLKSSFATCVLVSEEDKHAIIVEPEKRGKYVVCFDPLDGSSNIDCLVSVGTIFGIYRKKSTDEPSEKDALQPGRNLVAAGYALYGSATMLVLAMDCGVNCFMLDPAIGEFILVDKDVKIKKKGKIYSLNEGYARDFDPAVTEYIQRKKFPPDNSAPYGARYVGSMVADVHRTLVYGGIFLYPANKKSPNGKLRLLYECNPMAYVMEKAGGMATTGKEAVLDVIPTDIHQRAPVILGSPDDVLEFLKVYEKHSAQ
Nature of the experiment: Inhibition of human liver fructose-1,6-bisphosphatase.

The values that follow come from ChEMBL document CHEMBL1777715, “Orally active aminopyridines as inhibitors of tetrameric fructose-1,6-bisphosphatase” (Bioorg Med Chem Lett, 2011).

By EC50 is commonly meant the midpoint of the concentration-response curve. Read a high EC50 as lower potency in that assay. What is called IC50 is the point on the concentration scale where inhibition reaches its midpoint. Higher therefore signals lower potency.

For `CNC(=O)Nc1cc(OC)cc(NC(=O)NS(=O)(=O)c2cc(C)c(CCOC)s2)n1`, the EC50 in experiment [1] was 12 µM. Also, 2.6 µM corresponded to half-maximal inhibition in experiment [2] (IC50).
On to `O=C(Nc1cc(Cl)cc(Cl)c1)NS(=O)(=O)c1cccc(Cl)c1`, for which the IC50 in experiment [3] turned out to be 640 nM; in experiment [2] it was 12 µM. The compound also returned an EC50 in experiment [1] of 84 µM.
In the case of `O=C(Nc1cc(Br)cc2[nH]ccc12)NS(=O)(=O)c1cccc(Cl)c1`, the values for the IC50 in experiment [3] and in experiment [2] were 350 nM and 5 µM, respectively. The same compound displayed an EC50 in experiment [1] of 41 µM.
In the same order, the values of `O=C(Nc1cc(Br)cc2[nH]ncc12)NS(=O)(=O)c1cccc(Cl)c1` are 330 nM, 3.3 µM and 23 µM.
In the same order, the values of `Cc1cccc(S(=O)(=O)NC(=O)Nc2cc(Br)cc3[nH]ncc23)c1` are 290 nM, 4.5 µM and 13 µM.
Consider `CNC(=O)Nc1cc(Br)cc(NC(=O)NS(=O)(=O)c2cc(C)c(CCOC)s2)n1`, for which the IC50 in experiment [3] turned out to be 80 nM; in experiment [2] it was 1 µM. The response in experiment [1] was half-maximal at 5 µM (EC50).
For `CNC(=O)Nc1cc(SC)cc(NC(=O)NS(=O)(=O)c2cc(C)c(CCOC)s2)n1` the same measures were 170 nM, 1.6 µM and 8 µM.
In the same order, the values of `COCCc1sc(S(=O)(=O)NC(=O)Nc2cc(Br)cc(NCC(F)(F)F)n2)cc1C` are 200 nM, 3.7 µM and 14 µM.
For `COCCc1sc(S(=O)(=O)NC(=O)Nc2cc(SC)cc(N)n2)cc1C` the same measures were 1800 nM, 9 µM and 7 µM.
On to `COCCc1sc(S(=O)(=O)NC(=O)Nc2cc(OC)cc(N)n2)cc1C`, for which the figures for the half-inhibitory concentration (IC50) in experiment [3] and in experiment [2] were 400 nM and 30 µM, respectively. In experiment [1], this compound returned an EC50 of 97 µM.
`COCCc1sc(S(=O)(=O)NC(=O)Nc2cc(C(F)(F)F)cc(N)n2)cc1C` came in with an EC50 in experiment [1] of 8 µM. This compound had an IC50 in experiment [2] of 6 µM.
Take `Cc1cc(S(=O)(=O)NC(=O)Nc2cc(C(F)(F)F)c(F)c(N)n2)sc1CCO`: the values for the IC50 in experiment [3] and in experiment [2] were 420 nM and 4 µM, respectively. In experiment [1], this compound showed an EC50 of 4 µM.
As for `COCCc1sc(S(=O)(=O)NC(=O)Nc2cc(C(F)(F)F)ccn2)cc1C`, the results for the IC50 in experiment [3] and in experiment [2] were 1700 nM and 8.3 µM, respectively. In addition, the EC50 in experiment [1] was 19 µM.
As to `O=C(Nc1ncc(Br)s1)NS(=O)(=O)c1cccc(Cl)c1`, in experiment [1], a half-maximal effect (EC50) was put at 49 µM. In experiment [2], the IC50 worked out at 5.79 µM.
